Columns and labels:
[1] = target: Neuronal acetylcholine receptor subunit alpha-7 (Rattus norvegicus, UniProt Q05941); test: Binding affinity at rat brain Nicotinic acetylcholine receptor alpha7
[2] = target: T1, Neuronal acetylcholine receptor; alpha3/beta4 (Rattus norvegicus, UniProt P04757+P12392); test: Binding affinity at rat brain Nicotinic acetylcholine receptor alpha3-beta4
[3] = target: T1, Neuronal acetylcholine receptor; alpha3/beta4; test: Activation potency at Nicotinic acetylcholine receptor alpha3beta4, expressed as concentration required to achieve a half maximal activation; assay type: protein-complex assay
In short: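 Rat α3β4 nAChR stably expressed in L cells, induced 7–10 days with 1 μM dexamethasone; cells loaded with 5 μM fluo-3 (1 h, room temperature, dark). Agonist given in high-calcium buffer (75 mM CaCl2, pH 7.4), fluorescence followed 16 s.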

[4] = Compound was tested for its potency at Nicotinic acetylcholine receptor alpha3-beta4 relative to that of Nicotinic acetylcholine receptor alpha4-beta2
[5] = Ratio of Ki (binding affinity) relative to activation potency
[6] = target: Neuronal acetylcholine receptor subunit alpha-7 (Rattus norvegicus) (UniProt Q05941); test: Compound was tested for its potency at Nicotinic acetylcholine receptor alpha-7 relative to that of Nicotinic acetylcholine receptor alpha4-beta2
Chain of Neuronal acetylcholine receptor subunit alpha-7 (Rattus norvegicus) (Q05941 whole entry): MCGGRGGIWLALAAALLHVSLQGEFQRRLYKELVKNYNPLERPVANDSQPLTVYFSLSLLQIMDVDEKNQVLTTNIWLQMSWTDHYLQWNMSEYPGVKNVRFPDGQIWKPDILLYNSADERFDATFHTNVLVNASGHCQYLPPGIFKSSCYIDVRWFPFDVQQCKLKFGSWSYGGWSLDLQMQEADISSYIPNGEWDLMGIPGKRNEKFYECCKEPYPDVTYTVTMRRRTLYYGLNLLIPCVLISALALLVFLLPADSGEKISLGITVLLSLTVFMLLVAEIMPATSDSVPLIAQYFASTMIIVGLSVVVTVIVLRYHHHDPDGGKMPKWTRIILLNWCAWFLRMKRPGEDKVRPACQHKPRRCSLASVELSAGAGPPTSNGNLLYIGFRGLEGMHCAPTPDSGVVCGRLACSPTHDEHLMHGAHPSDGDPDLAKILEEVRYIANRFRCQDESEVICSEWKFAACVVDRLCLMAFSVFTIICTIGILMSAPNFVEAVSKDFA

[7] = target: Neuronal acetylcholine receptor; alpha4/beta2 (Rattus norvegicus, UniProt P09483+P12390); test: Binding affinity at rat brain Nicotinic acetylcholine receptor alpha4-beta2
Chain of Neuronal acetylcholine receptor; alpha4/beta2 (P09483 whole entry): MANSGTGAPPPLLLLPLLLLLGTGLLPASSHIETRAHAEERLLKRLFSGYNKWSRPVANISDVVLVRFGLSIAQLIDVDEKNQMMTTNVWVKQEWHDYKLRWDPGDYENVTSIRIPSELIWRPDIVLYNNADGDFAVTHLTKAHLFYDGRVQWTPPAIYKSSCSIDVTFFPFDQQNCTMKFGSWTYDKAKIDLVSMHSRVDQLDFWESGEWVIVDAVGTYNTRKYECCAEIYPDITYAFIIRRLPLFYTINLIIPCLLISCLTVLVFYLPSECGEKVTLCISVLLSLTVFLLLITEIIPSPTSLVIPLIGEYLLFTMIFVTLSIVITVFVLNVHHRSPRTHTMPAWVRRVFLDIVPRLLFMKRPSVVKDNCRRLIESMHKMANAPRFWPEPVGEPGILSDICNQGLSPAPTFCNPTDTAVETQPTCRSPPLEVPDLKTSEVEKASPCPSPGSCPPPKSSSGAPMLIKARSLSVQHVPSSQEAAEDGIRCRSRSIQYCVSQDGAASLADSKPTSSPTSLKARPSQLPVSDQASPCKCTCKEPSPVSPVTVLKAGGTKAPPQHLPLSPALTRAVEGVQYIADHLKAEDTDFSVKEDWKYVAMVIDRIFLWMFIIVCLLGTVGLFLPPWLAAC
Chain of Neuronal acetylcholine receptor; alpha4/beta2 (P12390 whole entry): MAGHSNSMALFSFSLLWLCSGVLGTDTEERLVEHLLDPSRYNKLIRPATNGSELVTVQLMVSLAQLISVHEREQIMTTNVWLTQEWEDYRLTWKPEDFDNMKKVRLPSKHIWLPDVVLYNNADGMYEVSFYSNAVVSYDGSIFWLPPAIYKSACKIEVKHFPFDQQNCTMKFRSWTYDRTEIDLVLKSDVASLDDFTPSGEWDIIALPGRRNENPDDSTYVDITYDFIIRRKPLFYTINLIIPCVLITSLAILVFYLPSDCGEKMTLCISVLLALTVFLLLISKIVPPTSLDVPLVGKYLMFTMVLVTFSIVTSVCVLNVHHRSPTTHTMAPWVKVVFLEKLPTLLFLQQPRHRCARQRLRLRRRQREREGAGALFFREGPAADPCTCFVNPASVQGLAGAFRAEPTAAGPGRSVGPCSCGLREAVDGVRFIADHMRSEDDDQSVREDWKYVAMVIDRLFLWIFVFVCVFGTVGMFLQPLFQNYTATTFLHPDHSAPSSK
In short: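 Rat brain P2 membranes (250 μg protein) competed against 10 nM (–)-[3H]nicotine, 30 min room temperature then 1 h at 4 °C; filtration. Nonspecific binding with 1 mM (–)-nicotine.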

Chain of Neuronal acetylcholine receptor subunit alpha-7 (Q05941 whole entry): as the sequence (Q05941 whole entry) above
T1 sequence (P04757 whole entry): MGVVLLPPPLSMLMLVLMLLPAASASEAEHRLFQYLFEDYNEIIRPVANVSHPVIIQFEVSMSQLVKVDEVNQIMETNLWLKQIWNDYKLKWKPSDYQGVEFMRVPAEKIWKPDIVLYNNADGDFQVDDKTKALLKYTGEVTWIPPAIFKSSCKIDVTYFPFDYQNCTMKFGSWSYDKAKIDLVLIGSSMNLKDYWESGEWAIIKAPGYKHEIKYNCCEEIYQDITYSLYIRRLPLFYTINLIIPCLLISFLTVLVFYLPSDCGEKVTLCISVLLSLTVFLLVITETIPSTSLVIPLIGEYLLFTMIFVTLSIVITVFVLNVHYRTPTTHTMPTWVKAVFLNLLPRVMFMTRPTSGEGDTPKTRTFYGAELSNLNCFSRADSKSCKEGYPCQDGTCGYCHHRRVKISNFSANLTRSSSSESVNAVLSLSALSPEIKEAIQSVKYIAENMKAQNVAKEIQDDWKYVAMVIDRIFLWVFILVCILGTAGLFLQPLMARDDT
T1 sequence (P12392 whole entry): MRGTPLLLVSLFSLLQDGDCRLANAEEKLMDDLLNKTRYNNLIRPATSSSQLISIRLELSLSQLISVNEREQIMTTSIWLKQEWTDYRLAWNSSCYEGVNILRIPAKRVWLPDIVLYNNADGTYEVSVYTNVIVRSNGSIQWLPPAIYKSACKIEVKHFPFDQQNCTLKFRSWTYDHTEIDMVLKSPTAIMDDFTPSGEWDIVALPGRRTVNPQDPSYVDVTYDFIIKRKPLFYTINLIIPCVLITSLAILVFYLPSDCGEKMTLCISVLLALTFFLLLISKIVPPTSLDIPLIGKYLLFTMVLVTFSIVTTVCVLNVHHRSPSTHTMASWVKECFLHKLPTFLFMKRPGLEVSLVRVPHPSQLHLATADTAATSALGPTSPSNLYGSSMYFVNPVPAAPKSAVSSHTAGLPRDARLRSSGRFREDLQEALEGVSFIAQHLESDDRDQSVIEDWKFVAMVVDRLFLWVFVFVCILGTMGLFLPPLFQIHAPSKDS

Row | SMILES | Ki [1] | Ki [2] | EC50 [3] | Affinity ratio [4] | Ratio [5] | Affinity ratio [6] | Ki [7]
1 | C1=C(c2cncnc2)C2CC[C@H](CC1)N2 | 1710 nM | 236 nM | 3890 nM | 96 | 16 | 696 | 2.45 nM
2 | C1=C(c2cccnc2)C2CC[C@H](CC1)N2 | 89 nM | – | – | – | – | – | 0.43 nM
3 | C1=C(c2ccccn2)C2CC[C@H](CC1)N2 | 47500 nM | 10500 nM | > 100000 nM | 6.8 | – | 31 | –
4 | C1=C(c2cnccn2)C2CC[C@H](CC1)N2 | 5770 nM | 2850 nM | > 100000 nM | 49 | – | 100 | 58 nM
5 | C1=C(c2cccnn2)C2CC[C@H](CC1)N2 | 68.4 nM | 306 nM | 4190 nM | 20 | 14 | 118 | 2.6 nM
6 | C1=C(c2ccncc2)C2CC[C@H](CC1)N2 | > 50000 nM | 22000 nM | > 100000 nM | 2 | – | – | 11000 nM
7 | Clc1ccc(C2=CCCC3CCC2N3)cn1 (racemic) | 2760 nM | – | – | – | – | – | –

From ChEMBL document CHEMBL1135438, “Synthesis and pharmacological characterization of novel analogues of the nicotinic acetylcholine receptor agonist (+/-)-UB-165” (J Med Chem, 2002)
